According to ChEMBL document CHEMBL2375320, “Synthesis and antimicrobial activity of polyhalo isophthalonitrile derivatives” (2013):
Converted amounts (≈) assume the structure as drawn. The source made the active and inactive calls. The rule behind the calls is not given here.

Experiments:
Assay type in all cases: functional
Pseudomonas aeruginosa = assay: Antibacterial activity against Pseudomonas aeruginosa ATCC 15442 assessed as growth inhibition at 1000 ug/mL after 24 hrs by disk diffusion method; conditions: for zone of inhibition at 1000 µg/mL: ATCC 15442, 24 h, read-out: IZ
Staphylococcus aureus [1] = assay: Antibacterial activity against Staphylococcus aureus ATCC 6538 assessed as growth inhibition at 1000 ug/mL after 24 hrs by disk diffusion method; conditions: for zone of inhibition at 1000 µg/mL: ATCC 6538, 24 h, read-out: IZ
Escherichia coli = assay: Antibacterial activity against Escherichia coli ATCC 8099 assessed as growth inhibition at 1000 ug/mL after 24 hrs by disk diffusion method
Staphylococcus aureus [2] = assay: Antibacterial activity against Staphylococcus aureus ATCC 6538 assessed as growth inhibition after 24 hrs by microbroth dilution method; conditions: ATCC 6538, 24 h
Method in brief: (§1)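 Tube dilution: each compound or positive control (norfloxacin, fluconazole) prepared in DMSO at 11 concentrations from 0.98 to 1000 µg/mL. Inoculum and sterile water added to tubes each holding 1 mL of compound solution. Tubes incubated 24 h and inspected for turbidity. MIC is the lowest concentration with no visible growth. Run in triplicate.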

Bacillus cereus [3] = assay: Antibacterial activity against Bacillus cereus ATCC 14579 assessed as growth inhibition after 24 hrs by microbroth dilution method; conditions: ATCC 14579, 24 h; method in brief: as §1
Candida albicans [4] = assay: Antifungal activity against Candida albicans ATCC 10231 assessed as growth inhibition at 1000 ug/mL after 72 hrs by disk diffusion method; conditions: for zone of inhibition at 1000 µg/mL: ATCC 10231, 72 h, read-out: IZ
Method in brief: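 Candida grown and kept on Sabouraud glucose agar plates. Compounds screened at a fixed 1000 µg/mL, with fluconazole as positive control. Plates incubated at 26 °C for 72 h, then zones of inhibition measured in mm.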

Bacillus cereus [5] = assay: Antibacterial activity against Bacillus cereus ATCC 14579 assessed as growth inhibition at 1000 ug/mL after 24 hrs by disk diffusion method; conditions: for zone of inhibition at 1000 µg/mL: ATCC 14579, 24 h, read-out: IZ
Candida albicans [6] = assay: Antifungal activity against Candida albicans ATCC 10231 assessed as growth inhibition after 24 hrs by microbroth dilution method; method in brief: as §1

| SMILES | inhibition zone (IZ) (Pseudomonas aeruginosa) | zone of inhibition at 1000 µg/mL (Staphylococcus aureus [1]) [mm] | inhibition zone (IZ) (Escherichia coli) | MIC (Staphylococcus aureus [2]) [µg/mL] | MIC (Bacillus cereus [3]) [µg/mL] | zone of inhibition at 1000 µg/mL (Candida albicans [4]) [mm] | zone of inhibition at 1000 µg/mL (Bacillus cereus [5]) [mm] | MIC (Candida albicans [6]; ATCC 10231, 24 h) [µg/mL] | inhibition zone (IZ) (Staphylococcus aureus [1]) | inhibition zone (IZ) (Candida albicans [4]) | inhibition zone (IZ) (Bacillus cereus [5]) | zone of inhibition at 1000 µg/mL (Pseudomonas aeruginosa) [mm] | MIC (Candida albicans [6]) | zone of inhibition at 1000 µg/mL (Escherichia coli; ATCC 8099, 24 h, read-out: IZ) [mm] |
| --- | --- | --- | --- | --- | --- | --- | --- | --- | --- | --- | --- | --- | --- | --- |
| N#Cc1c(N)c(Cl)c(F)c(C#N)c1F | inactive | 8.6 | inactive | 46.9 (≈ 220 µM) | > 1000 | 7.3 | 7.4 | 15.6 (≈ 73 µM) | – | – | – | – | – | – |
| N#Cc1c(Cl)c(Cl)c(NCc2ccccc2)c(C#N)c1Cl | inactive | – | inactive | – | – | – | – | – | inactive | inactive | inactive | – | – | – |
| COc1ccc(Nc2c(Cl)c(F)c(C#N)c(F)c2C#N)cc1 | inactive | – | inactive | – | – | – | 6.8 | – | inactive | inactive | – | – | – | – |
| CCCSc1c(Cl)c(SCCC)c(C#N)c(F)c1C#N | inactive | 8.8 | inactive | 11.7 (≈ 35.6 µM) | > 1000 | – | 7.5 | > 500 | – | inactive | – | – | – | – |
| N#Cc1c(N)c(F)c(F)c(C#N)c1F | – | 11.8 | inactive | 125 (≈ 634 µM) | 104 (≈ 529 µM) | 7.5 | 8 | 62.5 (≈ 317 µM) | – | – | – | 7.8 | – | – |
| N#Cc1c(F)c(F)c(Nc2ccccc2)c(C#N)c1F | – | 23 | inactive | 3.3 (≈ 12.1 µM) | 6.8 (≈ 24.9 µM) | 17.3 | 17.8 | 3.9 (≈ 14.3 µM) | – | – | – | 8 | – | – |
| N#Cc1c(Cl)c(Cl)c(Nc2ccccc2)c(C#N)c1Cl | inactive | – | inactive | – | – | 15.3 | – | – | inactive | – | inactive | – | – | – |
| CCCSc1c(Cl)c(N)c(C#N)c(F)c1C#N | inactive | 8.5 | inactive | 1.6 (≈ 5.93 µM) | > 1000 | – | 7.6 | > 500 | – | – | – | – | – | – |
| N#Cc1c(F)c(Cl)c(NCc2ccccc2)c(C#N)c1F | inactive | 23.1 | inactive | 0.5 (≈ 1.65 µM) | 0.4 (≈ 1.32 µM) | 13.9 | 22.6 | 0.5 (≈ 1.65 µM) | – | – | – | – | – | – |
| N#Cc1c(F)c(F)c(Nc2ccc(Cl)cc2)c(C#N)c1F | – | 19.8 | inactive | 1.5 (≈ 4.88 µM) | 31.3 (≈ 102 µM) | 13.3 | 16.7 | 2.3 (≈ 7.48 µM) | – | – | – | 7.8 | – | – |
| N#Cc1c(F)c(Cl)c(Nc2ccccc2)c(C#N)c1F | – | 13 | inactive | 3.9 (≈ 13.5 µM) | 125 (≈ 432 µM) | 13.6 | 14.6 | 0.5 (≈ 1.73 µM) | – | – | – | 7.5 | – | – |
| OC(Cn1cncn1)(Cn1cncn1)c1ccc(F)cc1F [FLUCONAZOLE] | – | – | – | – | – | 22.5 | – | 1 (≈ 3.27 µM) | – | – | – | – | – | – |
| COc1ccc(Nc2c(F)c(F)c(C#N)c(F)c2C#N)cc1 | inactive | 8.7 | inactive | 375 (≈ 1240 µM) | > 1000 | – | 8.6 | – | – | inactive | – | – | inactive | – |
| N#Cc1c(F)c(Cl)c(Nc2ccc(Cl)cc2)c(C#N)c1F | – | 10.7 | inactive | 26 (≈ 80.2 µM) | 417 (≈ 1290 µM) | – | 12.2 | – | – | inactive | – | 7.6 | inactive | – |
| N#Cc1c(N)c(Cl)c(Cl)c(C#N)c1Cl | inactive | – | inactive | – | – | – | – | – | inactive | inactive | inactive | – | – | – |
| CCn1cc(C(=O)O)c(=O)c2cc(F)c(N3CCNCC3)cc21 [NORFLOXACIN] | – | 19.9 | – | 0.5 (≈ 1.57 µM) | 0.5 (≈ 1.57 µM) | – | 15.2 | – | – | – | – | 18 | – | 31 |

| SMILES | inhibition zone (IZ) (Pseudomonas aeruginosa) | zone of inhibition at 1000 µg/mL (Staphylococcus aureus [1]) [mm] | inhibition zone (IZ) (Escherichia coli) | MIC (Staphylococcus aureus [2]) [µg/mL] | MIC (Bacillus cereus [3]) [µg/mL] | zone of inhibition at 1000 µg/mL (Candida albicans [4]) [mm] | zone of inhibition at 1000 µg/mL (Bacillus cereus [5]) [mm] | MIC (Candida albicans [6]; ATCC 10231, 24 h) [µg/mL] | inhibition zone (IZ) (Staphylococcus aureus [1]) | inhibition zone (IZ) (Candida albicans [4]) | inhibition zone (IZ) (Bacillus cereus [5]) | zone of inhibition at 1000 µg/mL (Pseudomonas aeruginosa) [mm] | MIC (Candida albicans [6]) | zone of inhibition at 1000 µg/mL (Escherichia coli; ATCC 8099, 24 h, read-out: IZ) [mm] |
| --- | --- | --- | --- | --- | --- | --- | --- | --- | --- | --- | --- | --- | --- | --- |
| N#Cc1c(N)c(Cl)c(N2CCCCC2)c(C#N)c1N1CCCCC1 | inactive | – | inactive | – | – | – | – | – | inactive | – | inactive | – | – | – |
| N#Cc1c(F)c(F)c(F)c(C#N)c1F | inactive | – | inactive | – | – | – | – | – | inactive | inactive | inactive | – | – | – |
| N#Cc1c(N)c(Sc2ccccc2)c(Sc2ccccc2)c(C#N)c1Sc1ccccc1 | inactive | – | inactive | – | – | – | – | – | inactive | – | inactive | – | – | – |
| CCCSc1c(F)c(N)c(C#N)c(SCCC)c1C#N | inactive | 7.9 | inactive | – | – | – | 7.4 | – | – | – | – | – | – | – |
| N#Cc1c(F)c(F)c(NCc2ccccc2)c(C#N)c1F | inactive | 19.3 | inactive | 1.3 (≈ 4.53 µM) | 3.9 (≈ 13.6 µM) | 11.6 | 18.1 | 10.4 (≈ 36.2 µM) | – | – | – | – | – | – |
| N#Cc1c(Cl)c(Cl)c(Cl)c(C#N)c1Cl [CHLOROTHALONIL] | inactive | 20.1 | inactive | 0.5 (≈ 1.88 µM) | 0.7 (≈ 2.63 µM) | 9.9 | 20.2 | 0.5 (≈ 1.88 µM) | – | – | – | – | – | – |
| CN(C)CCCNc1c(Cl)c(N)c(C#N)c(F)c1C#N | inactive | 14.2 | inactive | – | – | – | 15 | – | – | – | – | – | – | – |
| N#Cc1c(F)c(Cl)c(F)c(C#N)c1F | inactive | – | inactive | – | – | – | – | – | inactive | inactive | inactive | – | – | – |
| COc1ccc(Nc2c(Cl)c(Cl)c(C#N)c(Cl)c2C#N)cc1 | inactive | – | inactive | – | – | – | – | – | inactive | inactive | inactive | – | – | – |
| N#Cc1c(Cl)c(Cl)c(Sc2ccccc2)c(C#N)c1Cl | inactive | 7.3 | inactive | 250 (≈ 736 µM) | > 1000 | 6.8 | 7 | > 500 | – | – | – | – | – | – |
| N#Cc1c(Sc2ccccc2)c(F)c(Sc2ccccc2)c(C#N)c1Sc1ccccc1 | inactive | – | inactive | – | – | – | 9.8 | – | inactive | inactive | – | – | – | – |
| CCCSc1c(Cl)c(N)c(C#N)c(SCCC)c1C#N | inactive | 7.5 | inactive | 250 (≈ 767 µM) | > 1000 | – | – | > 1000 | – | – | inactive | – | – | – |
| CCCSc1c(Cl)c(N)c(C#N)c(Cl)c1C#N | inactive | 7 | inactive | 500 (≈ 1750 µM) | > 1000 | – | 7 | > 1000 | – | – | – | – | – | – |
| N#Cc1c(F)c(C#N)c(Sc2ccccc2)c(Cl)c1Sc1ccccc1 | inactive | – | inactive | – | – | – | – | – | inactive | inactive | inactive | – | – | – |
| CN(C)CCCNc1c(F)c(N)c(C#N)c(F)c1C#N | inactive | 7 | inactive | – | – | – | 7.1 | – | – | – | – | – | – | – |
